# Source: ChEMBL document CHEMBL3244386, “Synthesis of fused [1,2,6]thiadiazine 1,1-dioxides as potential transition-state analogue inhibitors of xanthine oxidase and guanase” (J Med Chem, 1979)
# Activity calls are given as the source filed them. No cut-off for these calls is given here.
# How the values were obtained:
# [1] = target: T1, Xanthine dehydrogenase/oxidase (Homo sapiens, UniProt P47989); assay: Inhibition of xanthine oxidase (unknown origin) assessed as conversion of xanthine to uric acid under aerobic condition at 0.5 mM after 1 hr; details: 500 µM
# Procedure, shortened: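 Oxidized-form incubation: xanthine oxidase (50 µL of 1.2 µM) was incubated aerobically for 1.0 h with 1.0 mL of a 5 × 10⁻⁴ M compound solution and EDTA in Tris-HCl buffer, total 2.75 mL. Xanthine was then added, and the initial rate of uric acid formation was read at 295 nm against controls without compound.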
# [2] = target: T1, Xanthine dehydrogenase/oxidase; assay: Inhibition of xanthine oxidase (unknown origin) assessed as conversion of xanthine to uric acid under anaerobic condition at 5 X 10^-4 M after 1 hr; details: 500 µM
# Procedure, shortened: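 Reduced-form incubation: xanthine oxidase (50 µL of 1.2 µM), 1.0 mL of a 5 × 10⁻⁴ M compound solution and EDTA in pH 7.4 Tris were purged with N₂. Xanthine was added to reduce the enzyme, and the sealed tube was held 1 h at 25 °C (compound:enzyme 8.3 × 10³). The tube was then opened to air, xanthine added, and the 295 nm initial rate compared with controls.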
# Oryctolagus cuniculus [3] = organism: Oryctolagus cuniculus; assay: Inhibition of rabbit liver guanase using guanine as substrate at 0.4 mM
# Procedure, shortened: (§1)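 Rabbit liver guanase assay in 1.0 mL pH 7.4 0.05 M Tris-HCl with 13.3 µM guanine, started by adding enzyme. Guanine disappearance was followed at 248 nm and compared with a reaction run without inhibitor.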
# Oryctolagus cuniculus [4] = organism: Oryctolagus cuniculus; assay: Inhibition of rabbit liver guanase using guanine as substrate compound treated at 46 times substrate concentration; procedure, shortened: as §1
# [5] = Noncompetitive inhibition of rabbit liver guanase using guanine as substrate by Dixon plot analysis; set-up: species or system Oryctolagus cuniculus
# Procedure, shortened: (§2)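 Kinetics used rabbit liver guanase in pH 7.4 0.05 M Tris-HCl, with guanine at 20, 10, 6.4 and 4.8 µM and four inhibitor concentrations, read at 248 nm. Lineweaver–Burk (1/V vs 1/[S]) and Dixon (1/V vs [I]) plots were drawn. Ki was taken from the Dixon x-intercept ([…]).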
# Oryctolagus cuniculus [6] = organism: Oryctolagus cuniculus; assay: Noncompetitive inhibition of rabbit liver guanase using guanine as substrate by Lineweaver-Burk plot analysis; procedure, shortened: as §2
# [7] = Dissociation constant, pKa of the compound by titrimetric analysis; assay type: physicochemical
# Oryctolagus cuniculus [8] = organism: Oryctolagus cuniculus; assay: Inhibition of rabbit liver guanase using 13.3 uM guanine as substrate assessed as ([I]/[S])50
# Procedure, shortened: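 Rabbit liver guanase in 1.0 mL pH 7.4 0.05 M Tris-HCl with 13.3 µM guanine and varying inhibitor, started by adding enzyme. Guanine loss read at 248 nm. V0/Vi was plotted against [I], and I50 was taken where V0/Vi = 2, then expressed relative to the substrate level. Values were reproducible within ±20%.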
# Oryctolagus cuniculus [9] = organism: Oryctolagus cuniculus; assay: Inhibition of rabbit liver guanase using guanine as substrate compound treated at 28 times substrate concentration
# Procedure, shortened: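 Rabbit liver guanase, diluted from a 10 mg protein/mL stock, run at pH 7.4 in 0.05 M Tris-HCl with 13.3 µM guanine as substrate. Inhibitor was added at varying amounts, at least 28 times the substrate concentration. The enzyme was added last to start the reaction. Guanine loss was followed at 248 nm, and velocities were compared with the uninhibited control.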
# Oryctolagus cuniculus [10] = organism: Oryctolagus cuniculus; assay: Inhibition of rabbit liver guanase using guanine as substrate compound treated at 32 times substrate concentration; procedure, shortened: as §1
# T1 sequence (P47989 whole entry): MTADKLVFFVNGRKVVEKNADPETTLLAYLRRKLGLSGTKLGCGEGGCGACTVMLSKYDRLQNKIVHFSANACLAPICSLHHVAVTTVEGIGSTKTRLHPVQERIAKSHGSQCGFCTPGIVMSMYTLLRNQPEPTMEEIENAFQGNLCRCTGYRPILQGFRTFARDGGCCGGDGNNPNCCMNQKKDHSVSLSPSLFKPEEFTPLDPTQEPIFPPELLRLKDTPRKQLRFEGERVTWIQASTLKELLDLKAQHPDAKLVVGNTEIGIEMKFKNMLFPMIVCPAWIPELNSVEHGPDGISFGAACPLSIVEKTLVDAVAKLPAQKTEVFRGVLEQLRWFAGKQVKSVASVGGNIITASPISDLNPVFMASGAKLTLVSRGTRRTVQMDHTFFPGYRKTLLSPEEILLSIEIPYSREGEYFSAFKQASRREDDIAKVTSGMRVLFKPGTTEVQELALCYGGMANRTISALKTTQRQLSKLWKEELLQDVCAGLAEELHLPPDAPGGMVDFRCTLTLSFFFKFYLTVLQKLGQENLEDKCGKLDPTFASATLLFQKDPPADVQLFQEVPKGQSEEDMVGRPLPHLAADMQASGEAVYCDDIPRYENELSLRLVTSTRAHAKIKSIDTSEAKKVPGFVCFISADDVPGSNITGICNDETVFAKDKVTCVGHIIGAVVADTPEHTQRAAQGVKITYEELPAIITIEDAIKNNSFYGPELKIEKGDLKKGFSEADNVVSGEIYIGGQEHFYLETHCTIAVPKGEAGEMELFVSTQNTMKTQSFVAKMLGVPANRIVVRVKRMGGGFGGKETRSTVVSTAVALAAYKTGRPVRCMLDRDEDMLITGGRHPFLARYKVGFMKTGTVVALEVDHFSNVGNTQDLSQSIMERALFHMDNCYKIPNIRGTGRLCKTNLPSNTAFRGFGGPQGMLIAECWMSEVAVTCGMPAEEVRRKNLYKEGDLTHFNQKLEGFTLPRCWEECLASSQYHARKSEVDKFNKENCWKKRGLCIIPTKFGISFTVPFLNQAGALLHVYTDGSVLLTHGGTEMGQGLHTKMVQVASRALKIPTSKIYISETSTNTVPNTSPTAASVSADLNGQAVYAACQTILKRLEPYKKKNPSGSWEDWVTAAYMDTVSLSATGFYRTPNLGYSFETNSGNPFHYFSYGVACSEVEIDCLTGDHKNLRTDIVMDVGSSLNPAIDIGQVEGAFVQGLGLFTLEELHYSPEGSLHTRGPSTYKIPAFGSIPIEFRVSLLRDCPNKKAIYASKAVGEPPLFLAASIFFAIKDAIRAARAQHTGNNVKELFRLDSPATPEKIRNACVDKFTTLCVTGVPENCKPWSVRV
SMILES,inhibition (INH) [1],inhibition (INH) [2],pKa [7],further results
O=c1[nH]cnc2nsnc12,,,,inhibition (Oryctolagus cuniculus [3]): inactive
NC1=NS(=O)(=O)Nc2[nH]cnc21,,,,inhibition (Oryctolagus cuniculus [4]): inactive
O=C1NS(=O)(=O)Nc2[nH]ncc21,Not Active,Not Active,6.5,Ki [5]: 250 µM; inhibition (Oryctolagus cuniculus [6]): Active; Ratio (Oryctolagus cuniculus [8]): 15
O=C1NS(=O)(=O)Nc2nc[nH]c21,Not Active,Not Active,,inhibition (Oryctolagus cuniculus [9]): inactive
NC1=NS(=O)(=O)Nc2[nH]ncc21,Not Active,Not Active,4.1,inhibition (Oryctolagus cuniculus [10]): inactive

# More lines, main results first:
inhibition (INH) [1],inhibition (INH) [2],pKa [7],SMILES,further results
Not Active,Not Active,,NC1=NS(=O)(=O)Nc2nc[nH]c21,
Not Active,Not Active,3.2,NC1=NS(=O)(=O)Nc2nsnc21,Ki [5]: 190 µM; inhibition (Oryctolagus cuniculus [6]): Active; Ratio (Oryctolagus cuniculus [8]): 11
